30 compounds from ChEMBL document CHEMBL1240433, “Design, synthesis, and antitubercular evaluation of novel series of 3-benzofuran-5-aryl-1-pyrazolyl-pyridylmethanone and 3-benzofuran-5-aryl-1-pyrazolylcarbonyl-4-oxo-naphthyridin analogs” (Eur J Med Chem, 2010) can be followed below.

For test [1], the system named is Mycobacterium tuberculosis. The experiment in a line: Antitubercular activity against Mycobacterium tuberculosis ATCC 35801 infected in CD1 mouse spleen at 25 mg/kg, iv after 6 weeks. The test is classed as functional. An outline of the steps:
(§1)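 Female CD-1 mice, 6 weeks old, six per group, were infected intravenously via the caudal vein with 10^6 to 10^7 viable organisms. Dosing at 25 mg/kg intraperitoneally began 10 days after infection. Viable counts came from serial 10-fold dilutions on 7H10 agar after incubation at 37 °C in ambient air for up to 6 weeks, compared with vehicle-treated controls.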

In another test the test system is Vero. The experiment in a line: Cytotoxicity against african green monkey Vero after 72 hrs by MTT assay. Conditions: Chlorocebus sabaeus. The test is classed as cell-based. In short, it runs like this: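 Mammalian Vero cells were used to determine IC50. The read-out was cellular reduction of MTT to a formazan product, measured with a non-radioactive cell proliferation kit.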
For orientation: Tetrazolium assays rely on reduction of a dye to a coloured formazan, in cell work by metabolically active cells.

Test [2] deals with Mycobacterium tuberculosis. Description: Antitubercular activity against Mycobacterium tuberculosis ATCC 35801 infected in CD1 mouse lung at 25 mg/kg, iv after 6 weeks. The test is classed as functional. In short, it runs like this:
as §1

Test [3] has as its system Mycobacterium tuberculosis. Description: Antitubercular activity against Mycobacterium tuberculosis H37Rv after 6 weeks. The test is classed as functional. An outline of the steps:
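Lowenstein-Jensen slope assay. DMSO stocks of 250 and 10 µg/mL were each mixed 0.8 mL into 7.2 mL L.J. medium, then inspissated at 75-80 °C for 3 days. A loopful of culture was dispersed with glass beads in sterile water by vortexing for 2 min and streaked onto the slopes. DMSO-only and drug-free media served as controls. Bacterial counts were read after 6 weeks at 37 °C.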

One may read the IC50 as the concentration at which inhibition is half-maximal. The MIC is the lowest concentration that inhibits growth of the organism.

In brackets after ≈: the same amount, converted by molar mass.

In the case of `O=C(c1ccncc1)N1N=C(c2cc3ccccc3o2)CC1/C=C/c1ccccc1` (stereo not given), the log10cfu was determined as 11.6 in test [1] and 10.8 in test [2]. In addition, in the test on Vero, the IC50 is above 212 µM. The compound also returned an MIC in test [3] of 8.6 µg/mL (≈ 21.9 µM).

Take `CCn1cc(C(=O)N2N=C(c3cc4ccccc4o3)CC2c2ccccc2[N+](=O)[O-])c(=O)c2ccc(C)nc21` (stereo not given): the log10cfu in test [1] was determined as 6.12; in test [2] it was 5.67. The half-maximal inhibitory concentration (IC50) in the test on Vero is above 85.4 µM. Further, 1.9 µg/mL (≈ 3.64 µM) was the least that counted as inhibitory in test [3] (MIC).

On to `CCn1cc(C(=O)N2N=C(c3cc4ccccc4o3)CC2c2ccccc2O)c(=O)c2ccc(C)nc21` (stereo not given), for which the log10cfu was found to be 5.36 in test [1] and 4.11 in test [2]. Further, the 50% inhibitory concentration (IC50) in the test with Vero is above 158 µM. The lowest concentration to inhibit growth in test [3] (MIC) was 1.2 µg/mL (≈ 2.44 µM).

`COc1ccccc1C1CC(c2cc3ccccc3o2)=NN1C(=O)c1ccncc1` (stereo not given): the log10cfu in test [1] is 10.6; in test [2], 9.65. Also, in the test on Vero, the half-maximal inhibitory concentration (IC50) is above 202 µM. The MIC in test [3] is 6.5 µg/mL (≈ 16.4 µM).

As for `COc1ccc(C2CC(c3cc4ccccc4o3)=NN2C(=O)c2ccncc2)c(O)c1` (stereo not given), the results for the log10cfu in test [1] and in test [2] were 6.52 and 6.98, respectively. This compound also registered a 50% inhibitory concentration (IC50) in the test with Vero above 191 µM. The compound also had an MIC in test [3] of 3.3 µg/mL (≈ 7.98 µM).

Regarding `CN(C)c1ccc(C2CC(c3cc4ccccc4o3)=NN2C(=O)c2ccncc2)cc1` (stereo not given), the log10cfu in test [1] was found to be 15.8; in test [2] it was 14.4. In the test with Vero, this compound displayed an IC50 above 211 µM. Also, in test [3], the minimal inhibitory concentration (MIC) came out at 9.2 µg/mL (≈ 22.4 µM).

As for `CCn1cc(C(=O)N2N=C(c3cc4ccccc4o3)CC2c2ccc(Cl)cc2)c(=O)c2ccc(C)nc21` (stereo not given), the results for the log10cfu in test [1] and in test [2] were 12.12 and 11.52, respectively. This compound yielded an IC50 with Vero above 160 µM. Further, in test [3], the MIC came to 8.3 µg/mL (≈ 16.2 µM).

Take `COc1ccc(C2CC(c3cc4ccccc4o3)=NN2C(=O)c2ccncc2)cc1` (stereo not given): the log10cfu in test [1] was 9.24; in test [2] it was 8.6. The IC50 with Vero was above 200 µM. The compound also registered an MIC in test [3] of 6.8 µg/mL (≈ 17.1 µM).

Regarding `O=C(c1ccncc1)N1N=C(c2cc3ccccc3o2)CC1c1ccccc1` (stereo not given), the log10cfu amounted to 10.6 in test [1] and 9.4 in test [2]. This compound also yielded an IC50 in the test with Vero above 210 µM. The same compound gave a minimal inhibitory concentration (MIC) in test [3] of 8.5 µg/mL (≈ 23.1 µM).

In the case of `NNC(=O)c1ccncc1` [ISONIAZID], the log10cfu in test [1] worked out at 5.45; in test [2] it was 4.62. In the test with Vero, this compound showed a concentration for half-maximal inhibition (IC50) above 130 µM. Also, the minimal inhibitory concentration (MIC) in test [3] is 0.32 µg/mL (≈ 2.33 µM).

Turning to `O=C(c1ccncc1)N1N=C(c2cc3ccccc3o2)CC1c1ccco1` (stereo not given), the log10cfu in test [1] was found to be 12.6; in test [2], 11.4. In the test with Vero, this compound showed an IC50 above 208 µM. This compound also registered an MIC in test [3] of 9.6 µg/mL (≈ 26.9 µM).

On to `CCn1cc(C(=O)N2N=C(c3cc4ccccc4o3)CC2c2ccco2)c(=O)c2ccc(C)nc21` (stereo not given), for which the log10cfu in test [1] is 10.52; in test [2], 9.66. This compound also yielded an IC50 in the test with Vero above 186 µM. For the same compound, the MIC in test [3] came to 7.5 µg/mL (≈ 16.1 µM).

Regarding `CCn1cc(C(=O)N2N=C(c3cc4ccccc4o3)CC2/C=C/c2ccccc2)c(=O)c2ccc(C)nc21` (stereo not given), the log10cfu in test [1] stood at 6.32; in test [2], 4.61. Further, the half-inhibitory concentration (IC50) in the test on Vero was above 169 µM. This compound showed a minimal inhibitory concentration (MIC) in test [3] of 5.5 µg/mL (≈ 10.9 µM).

On to `CCn1cc(C(=O)N2N=C(c3cc4ccccc4o3)CC2c2ccc(OC)cc2)c(=O)c2ccc(C)nc21` (stereo not given), for which the log10cfu in test [1] is 10.77; in test [2], 9.32. This compound also registered a half-inhibitory concentration (IC50) in the test on Vero above 156 µM. The MIC in test [3] was 6.3 µg/mL (≈ 12.4 µM).

As to `CCn1cc(C(=O)N2N=C(c3cc4ccccc4o3)CC2c2cccc([N+](=O)[O-])c2)c(=O)c2ccc(C)nc21` (stereo not given), the results for the log10cfu in test [1] and in test [2] were 3.25 and 2.65, respectively. In addition, in the test on Vero, the IC50 was above 164 µM. In addition, in test [3], 2.3 µg/mL (≈ 4.41 µM) was the least that counted as inhibitory (MIC).

On to `CCn1cc(C(=O)N2N=C(c3cc4ccccc4o3)CC2c2ccc(N(C)C)cc2)c(=O)c2ccc(C)nc21` (stereo not given), for which the log10cfu in test [1] came to 6.53; in test [2], 4.82. For the same compound, in the test with Vero, the IC50 was above 207 µM. In test [3], this compound had a minimal inhibitory concentration (MIC) of 9.2 µg/mL (≈ 17.7 µM).

As to `CCn1cc(C(=O)N2N=C(c3cc4ccccc4o3)CC2c2ccccc2)c(=O)c2ccc(C)nc21` (stereo not given), the log10cfu in test [1] is 12.98; in test [2] it was 12.23. Further, in the test with Vero, the IC50 is above 210 µM. The compound also showed a minimum inhibitory concentration (MIC) in test [3] of 9.8 µg/mL (≈ 20.6 µM).

With `CCn1cc(C(=O)N2N=C(c3cc4ccccc4o3)CC2c2ccccc2Cl)c(=O)c2ccc(C)nc21` (stereo not given), the values for the log10cfu in test [1] and in test [2] were 10.96 and 10.85, respectively. Also, the IC50 in the test with Vero is above 178 µM. In addition, the MIC in test [3] came to 7.8 µg/mL (≈ 15.3 µM).

With `O=C(c1ccncc1)N1N=C(c2cc3ccccc3o2)CC1c1ccc(Cl)cc1` (stereo not given), the log10cfu in test [1] was 12.4; in test [2], 13.8. Besides, the half-maximal inhibitory concentration (IC50) in the test with Vero was above 221 µM. This compound displayed an MIC in test [3] of 11.5 µg/mL (≈ 28.6 µM).

Take `CO[C@H]1/C=C/O[C@@]2(C)Oc3c(C)c(O)c4c(O)c(c(/C=N/N5CCN(C)CC5)c(O)c4c3C2=O)NC(=O)/C(C)=C\C=C\[C@H](C)[C@H](O)[C@@H](C)[C@@H](O)[C@@H](C)[C@H](OC(C)=O)[C@@H]1C` [RIFAMPIN]: the values for the log10cfu in test [1] and in test [2] were 3.98 and 3.21, respectively. For the same compound, in the test with Vero, the IC50 is above 74.5 µM. In addition, in test [3], 0.6 µg/mL (≈ 0.729 µM) was the least that counted as inhibitory (MIC).

Regarding `O=C(O)c1ccccc1C1CC(c2cc3ccccc3o2)=NN1C(=O)c1ccncc1` (stereo not given), the log10cfu in test [1] amounted to 5.42; in test [2], 6.24. For the same compound, the IC50 in the test with Vero was above 171 µM. Also, the lowest concentration to inhibit growth in test [3] (MIC) was 2.2 µg/mL (≈ 5.35 µM).

In the case of `O=C(c1ccncc1)N1N=C(c2cc3ccccc3o2)CC1c1ccccc1O` (stereo not given), the values for the log10cfu in test [1] and in test [2] were 9.45 and 7.2, respectively. Besides, the half-maximal inhibitory concentration (IC50) in the test on Vero is above 195 µM. The compound further registered an MIC in test [3] of 3.7 µg/mL (≈ 9.65 µM).

For the compound `O=C(c1ccncc1)N1N=C(c2cc3ccccc3o2)CC1c1cccc([N+](=O)[O-])c1` (stereo not given), the values for the log10cfu in test [1] and in test [2] were 11.6 and 10.8, respectively. In addition, the 50% inhibitory concentration (IC50) with Vero is above 240 µM. Further, in test [3], inhibition of growth (MIC) required 7.5 µg/mL (≈ 18.2 µM).

`O=C(c1ccncc1)N1N=C(c2cc3ccccc3o2)CC1c1ccccc1[N+](=O)[O-]` (stereo not given): the figures for the log10cfu in test [1] and in test [2] were 10.5 and 9.5, respectively. The same compound registered an IC50 in the test on Vero above 245 µM. This compound also had a minimum inhibitory concentration (MIC) in test [3] of 8.2 µg/mL (≈ 19.9 µM).

With `CCn1cc(C(=O)N2N=C(c3cc4ccccc4o3)CC2c2ccc(O)cc2)c(=O)c2ccc(C)nc21` (stereo not given), the log10cfu is reported as 7.21 in test [1] and 5.49 in test [2]. The same compound registered an IC50 in the test with Vero above 148 µM. Moreover, the MIC in test [3] was 3.2 µg/mL (≈ 6.5 µM).

As to `CCn1cc(C(=O)N2N=C(c3cc4ccccc4o3)CC2c2ccc(OC)cc2O)c(=O)c2ccc(C)nc21` (stereo not given), the log10cfu in test [1] is recorded as 9.28; in test [2], 8.42. The compound further had an IC50 in the test on Vero above 154 µM. This compound also yielded an MIC in test [3] of 4.2 µg/mL (≈ 8.04 µM).

With `CCn1cc(C(=O)N2N=C(c3cc4ccccc4o3)CC2c2ccccc2C(=O)O)c(=O)c2ccc(C)nc21` (stereo not given), the log10cfu is recorded as 6.16 in test [1] and 5.12 in test [2]. In addition, the concentration for half-maximal inhibition (IC50) in the test with Vero is above 196 µM. Further, it took 4.5 µg/mL (≈ 8.64 µM) to inhibit growth in test [3] (MIC).

On to `CCn1cc(C(=O)N2N=C(c3cc4ccccc4o3)CC2c2ccccc2OC)c(=O)c2ccc(C)nc21` (stereo not given), for which the log10cfu worked out at 6.13 in test [1] and 6.87 in test [2]. The compound also gave an IC50 with Vero above 188 µM. In test [3], this compound came in with an MIC of 5.5 µg/mL (≈ 10.9 µM).

With `O=C(c1ccncc1)N1N=C(c2cc3ccccc3o2)CC1c1ccc(O)cc1` (stereo not given), the log10cfu in test [1] came out at 8.2; in test [2], 7.46. In addition, in the test with Vero, the IC50 was above 200 µM. The same compound came in with an MIC in test [3] of 4.5 µg/mL (≈ 11.7 µM).

Consider `O=C(c1ccncc1)N1N=C(c2cc3ccccc3o2)CC1c1ccccc1Cl` (stereo not given), for which the log10cfu in test [1] amounted to 12.2; in test [2], 12.5. Moreover, the 50% inhibitory concentration (IC50) in the test on Vero is above 211 µM. The compound further showed a minimum inhibitory concentration (MIC) in test [3] of 10.6 µg/mL (≈ 26.4 µM).
